Measurements published in ChEMBL document CHEMBL3044834, “Novel protoporphyrinogen oxidase inhibitors: 3H-pyrazolo[3,4-d][1,2,3]triazin-4-one derivatives” (J Agric Food Chem, 2008).

Columns and labels:
Type in all cases: functional
Digitaria sanguinalis [1] = assay: Herbicidal activity against Digitaria sanguinalis (hairy crabgrass) assessed as inhibition of fresh weed plant weight at 1500 g/ha using post-emergence treatment protocol
How it was run: (§1)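 Test compounds made up as emulsions by dissolving in 100 µL N,N-dimethylformamide, then adding a little Tween 20 and water. For post-emergence, weed seedlings at one leaf and one stem were sprayed at the same rates as the pre-emergence test. Fresh weight was recorded 15 days after treatment and expressed as percent inhibition versus controls. All treatments were run in triplicate.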

Amaranthus retroflexus [2] = assay: Herbicidal activity against Amaranthus retroflexus assessed as inhibition of fresh weed plant weight at 93.75 g/ha using pre-emergence treatment protocol
[3] = tested on: Brassica rapa subsp. oleifera; assay: Herbicidal activity against Brassica rapa subsp. oleifera assessed as inhibition of fresh weed plant weight at 187.5 g/ha using pre-emergence treatment protocol
Digitaria sanguinalis [4] = assay: Herbicidal activity against Digitaria sanguinalis (hairy crabgrass) assessed as inhibition of fresh weed plant weight at 375 g/ha using pre-emergence treatment protocol
Amaranthus retroflexus [5] = assay: Herbicidal activity against Amaranthus retroflexus assessed as inhibition of fresh weed plant weight at 750 g/ha using pre-emergence treatment protocol; how it was run: as §1
Amaranthus retroflexus [6] = assay: Herbicidal activity against Amaranthus retroflexus assessed as inhibition of fresh weed plant weight at 93.75 g/ha using post-emergence treatment protocol; how it was run: as §1
[7] = tested on: Brassica rapa subsp. oleifera; assay: Herbicidal activity against Brassica rapa subsp. oleifera assessed as inhibition of fresh weed plant weight at 375 g/ha using post-emergence treatment protocol; how it was run: as §1
Digitaria sanguinalis [8] = assay: Herbicidal activity against Digitaria sanguinalis (hairy crabgrass) assessed as inhibition of fresh weed plant weight at 22.5 g/ha using pre-emergence treatment protocol
Amaranthus retroflexus [9] = assay: Herbicidal activity against Amaranthus retroflexus assessed as inhibition of fresh weed plant weight at 750 g/ha using post-emergence treatment protocol; how it was run: as §1
Amaranthus retroflexus [10] = assay: Herbicidal activity against Amaranthus retroflexus assessed as inhibition of fresh weed plant weight at 45 g/ha using pre-emergence treatment protocol
[11] = tested on: Brassica rapa subsp. oleifera; assay: Herbicidal activity against Brassica rapa subsp. oleifera assessed as inhibition of fresh weed plant weight at 45 g/ha using pre-emergence treatment protocol
Echinochloa crus-galli [12] = assay: Herbicidal activity against Echinochloa crus-galli (barnyard grass) assessed as inhibition of fresh weed plant weight at 187.5 g/ha using pre-emergence treatment protocol; how it was run: as §1
Digitaria sanguinalis [13] = assay: Herbicidal activity against Digitaria sanguinalis (hairy crabgrass) assessed as inhibition of fresh weed plant weight at 750 g/ha using post-emergence treatment protocol; how it was run: as §1
Digitaria sanguinalis [14] = assay: Herbicidal activity against Digitaria sanguinalis (hairy crabgrass) assessed as inhibition of fresh weed plant weight at 93.75 g/ha using post-emergence treatment protocol; how it was run: as §1
Amaranthus retroflexus [15] = assay: Herbicidal activity against Amaranthus retroflexus assessed as inhibition of fresh weed plant weight at 1500 g/ha using pre-emergence treatment protocol
Digitaria sanguinalis [16] = assay: Herbicidal activity against Digitaria sanguinalis (hairy crabgrass) assessed as inhibition of fresh weed plant weight at 93.75 g/ha using pre-emergence treatment protocol
Amaranthus retroflexus [17] = assay: Herbicidal activity against Amaranthus retroflexus assessed as inhibition of fresh weed plant weight at 187.5 g/ha using post-emergence treatment protocol; how it was run: as §1
[18] = tested on: Brassica rapa subsp. oleifera; assay: Herbicidal activity against Brassica rapa subsp. oleifera assessed as inhibition of fresh weed plant weight at 1500 g/ha using pre-emergence treatment protocol
[19] = tested on: Brassica rapa subsp. oleifera; assay: Herbicidal activity against Brassica rapa subsp. oleifera assessed as inhibition of fresh weed plant weight at 750 g/ha using post-emergence treatment protocol; how it was run: as §1
Echinochloa crus-galli [20] = assay: Herbicidal activity against Echinochloa crus-galli (barnyard grass) assessed as inhibition of fresh weed plant weight at 45 g/ha using pre-emergence treatment protocol
Amaranthus retroflexus [21] = assay: Herbicidal activity against Amaranthus retroflexus assessed as inhibition of fresh weed plant weight at 187.5 g/ha using pre-emergence treatment protocol
[22] = tested on: Brassica rapa subsp. oleifera; assay: Herbicidal activity against Brassica rapa subsp. oleifera assessed as inhibition of fresh weed plant weight at 187.5 g/ha using post-emergence treatment protocol; how it was run: as §1
Amaranthus retroflexus [23] = assay: Herbicidal activity against Amaranthus retroflexus assessed as inhibition of fresh weed plant weight at 1500 g/ha using post-emergence treatment protocol; how it was run: as §1
Digitaria sanguinalis [24] = assay: Herbicidal activity against Digitaria sanguinalis (hairy crabgrass) assessed as inhibition of fresh weed plant weight at 187.5 g/ha using pre-emergence treatment protocol
Digitaria sanguinalis [25] = assay: Herbicidal activity against Digitaria sanguinalis (hairy crabgrass) assessed as inhibition of fresh weed plant weight at 375 g/ha using post-emergence treatment protocol; how it was run: as §1
Digitaria sanguinalis [26] = assay: Herbicidal activity against Digitaria sanguinalis (hairy crabgrass) assessed as inhibition of fresh weed plant weight at 187.5 g/ha using post-emergence treatment protocol; how it was run: as §1
Echinochloa crus-galli [27] = assay: Herbicidal activity against Echinochloa crus-galli (barnyard grass) assessed as inhibition of fresh weed plant weight at 93.75 g/ha using pre-emergence treatment protocol
[28] = tested on: Brassica rapa subsp. oleifera; assay: Herbicidal activity against Brassica rapa subsp. oleifera assessed as inhibition of fresh weed plant weight at 1500 g/ha using post-emergence treatment protocol; how it was run: as §1
Echinochloa crus-galli [29] = assay: Herbicidal activity against Echinochloa crus-galli (barnyard grass) assessed as inhibition of fresh weed plant weight at 375 g/ha using post-emergence treatment protocol; how it was run: as §1
[30] = tested on: Brassica rapa subsp. oleifera; assay: Herbicidal activity against Brassica rapa subsp. oleifera assessed as inhibition of fresh weed plant weight at 93.75 g/ha using pre-emergence treatment protocol
Echinochloa crus-galli [31] = assay: Herbicidal activity against Echinochloa crus-galli (barnyard grass) assessed as inhibition of fresh weed plant weight at 93.75 g/ha using post-emergence treatment protocol; how it was run: as §1
Echinochloa crus-galli [32] = assay: Herbicidal activity against Echinochloa crus-galli (barnyard grass) assessed as inhibition of fresh weed plant weight at 22.5 g/ha using pre-emergence treatment protocol; how it was run: as §1
Amaranthus retroflexus [33] = assay: Herbicidal activity against Amaranthus retroflexus assessed as inhibition of fresh weed plant weight at 22.5 g/ha using pre-emergence treatment protocol
Amaranthus retroflexus [34] = assay: Herbicidal activity against Amaranthus retroflexus assessed as inhibition of fresh weed plant weight at 375 g/ha using post-emergence treatment protocol; how it was run: as §1
[35] = tested on: Brassica rapa subsp. oleifera; assay: Herbicidal activity against Brassica rapa subsp. oleifera assessed as inhibition of fresh weed plant weight at 750 g/ha using pre-emergence treatment protocol
Echinochloa crus-galli [36] = assay: Herbicidal activity against Echinochloa crus-galli (barnyard grass) assessed as inhibition of fresh weed plant weight at 187.5 g/ha using post-emergence treatment protocol; how it was run: as §1
[37] = tested on: Brassica rapa subsp. oleifera; assay: Herbicidal activity against Brassica rapa subsp. oleifera assessed as inhibition of fresh weed plant weight at 93.75 g/ha using post-emergence treatment protocol; how it was run: as §1
Digitaria sanguinalis [38] = assay: Herbicidal activity against Digitaria sanguinalis (hairy crabgrass) assessed as inhibition of fresh weed plant weight at 1500 g/ha using pre-emergence treatment protocol
Echinochloa crus-galli [39] = assay: Herbicidal activity against Echinochloa crus-galli (barnyard grass) assessed as inhibition of fresh weed plant weight at 1500 g/ha using post-emergence treatment protocol; how it was run: as §1
Echinochloa crus-galli [40] = assay: Herbicidal activity against Echinochloa crus-galli (barnyard grass) assessed as inhibition of fresh weed plant weight at 750 g/ha using pre-emergence treatment protocol
[41] = tested on: Brassica rapa subsp. oleifera; assay: Herbicidal activity against Brassica rapa subsp. oleifera assessed as inhibition of fresh weed plant weight at 375 g/ha using pre-emergence treatment protocol
[42] = tested on: Brassica rapa subsp. oleifera; assay: Herbicidal activity against Brassica rapa subsp. oleifera assessed as inhibition of fresh weed plant weight at 22.5 g/ha using pre-emergence treatment protocol
Digitaria sanguinalis [43] = assay: Herbicidal activity against Digitaria sanguinalis (hairy crabgrass) assessed as inhibition of fresh weed plant weight at 750 g/ha using pre-emergence treatment protocol
Amaranthus retroflexus [44] = assay: Herbicidal activity against Amaranthus retroflexus assessed as inhibition of fresh weed plant weight at 375 g/ha using pre-emergence treatment protocol
Echinochloa crus-galli [45] = assay: Herbicidal activity against Echinochloa crus-galli (barnyard grass) assessed as inhibition of fresh weed plant weight at 375 g/ha using pre-emergence treatment protocol; how it was run: as §1
Echinochloa crus-galli [46] = assay: Herbicidal activity against Echinochloa crus-galli (barnyard grass) assessed as inhibition of fresh weed plant weight at 1500 g/ha using pre-emergence treatment protocol
Echinochloa crus-galli [47] = assay: Herbicidal activity against Echinochloa crus-galli (barnyard grass) assessed as inhibition of fresh weed plant weight at 750 g/ha using post-emergence treatment protocol; how it was run: as §1
Digitaria sanguinalis [48] = assay: Herbicidal activity against Digitaria sanguinalis (hairy crabgrass) assessed as inhibition of fresh weed plant weight at 45 g/ha using pre-emergence treatment protocol

With `C#CCN1C(=O)COc2cc(F)c(-n3nnc4c(cnn4CC=C)c3=O)cc21` the inhibition at 1500 g/ha (Digitaria sanguinalis [1]) was 32.1%, the inhibition at 93.75 g/ha (Amaranthus retroflexus [2]) was 100% and the inhibition at 187.5 g/ha [3] was 100%. For the same compound, the inhibition at 375 g/ha (Digitaria sanguinalis [4]) was 100%, the inhibition at 750 g/ha (Amaranthus retroflexus [5]) was 100% and the inhibition at 93.75 g/ha (Amaranthus retroflexus [6]) was 0%. It also gave an inhibition at 375 g/ha [7] of 100%, an inhibition at 22.5 g/ha (Digitaria sanguinalis [8]) of 0% and an inhibition at 750 g/ha (Amaranthus retroflexus [9]) of 100%. The inhibition at 45 g/ha (Amaranthus retroflexus [10]) was 86.2%, the inhibition at 45 g/ha [11] was 66.7% and the inhibition at 187.5 g/ha (Echinochloa crus-galli [12]) was 63.7%. The inhibition at 750 g/ha (Digitaria sanguinalis [13]) was 16.7%, the inhibition at 93.75 g/ha (Digitaria sanguinalis [14]) was 0% and the inhibition at 1500 g/ha (Amaranthus retroflexus [15]) was 100%. The inhibition at 93.75 g/ha (Digitaria sanguinalis [16]) was 44.9%, the inhibition at 187.5 g/ha (Amaranthus retroflexus [17]) was 5.8% and the inhibition at 1500 g/ha [18] was 100%. For the same compound, the inhibition at 750 g/ha [19] was 100%, the inhibition at 45 g/ha (Echinochloa crus-galli [20]) was 34% and the inhibition at 187.5 g/ha (Amaranthus retroflexus [21]) was 100%. It also gave an inhibition at 187.5 g/ha [22] of 72.9%, an inhibition at 1500 g/ha (Amaranthus retroflexus [23]) of 100% and an inhibition at 187.5 g/ha (Digitaria sanguinalis [24]) of 77.6%. For the same compound, the inhibition at 375 g/ha (Digitaria sanguinalis [25]) was 4.2%, the inhibition at 187.5 g/ha (Digitaria sanguinalis [26]) was 0% and the inhibition at 93.75 g/ha (Echinochloa crus-galli [27]) was 53.4%. The inhibition at 1500 g/ha [28] was 100%, the inhibition at 375 g/ha (Echinochloa crus-galli [29]) was 43.5% and the inhibition at 93.75 g/ha [30] was 100%. The inhibition at 93.75 g/ha (Echinochloa crus-galli [31]) was 7%, the inhibition at 22.5 g/ha (Echinochloa crus-galli [32]) was 25.1% and the inhibition at 22.5 g/ha (Amaranthus retroflexus [33]) was 76.6%. It also gave an inhibition at 375 g/ha (Amaranthus retroflexus [34]) of 83.5%, an inhibition at 750 g/ha [35] of 100% and an inhibition at 187.5 g/ha (Echinochloa crus-galli [36]) of 27.8%. For the same compound, the inhibition at 93.75 g/ha [37] was 18.5%, the inhibition at 1500 g/ha (Digitaria sanguinalis [38]) was 100% and the inhibition at 1500 g/ha (Echinochloa crus-galli [39]) was 85.2%. It also gave an inhibition at 750 g/ha (Echinochloa crus-galli [40]) of 98.9%, an inhibition at 375 g/ha [41] of 100% and an inhibition at 22.5 g/ha [42] of 22.3%. The inhibition at 750 g/ha (Digitaria sanguinalis [43]) was 100%, the inhibition at 375 g/ha (Amaranthus retroflexus [44]) was 100% and the inhibition at 375 g/ha (Echinochloa crus-galli [45]) was 97.3%. The inhibition at 1500 g/ha (Echinochloa crus-galli [46]) was 100%, the inhibition at 750 g/ha (Echinochloa crus-galli [47]) was 51.6% and the inhibition at 45 g/ha (Digitaria sanguinalis [48]) was 2.4%.
